Measurements published in ChEMBL document CHEMBL1938284, “Synthesis and biological activity of novel organoselenium derivatives targeting multiple kinases and capable of inhibiting cancer progression to metastases” (Eur J Med Chem, 2012).

Assay: Antiproliferative activity against human MDA231 cells after 72 hrs by MTT assay
Type: functional, cell-based
Conditions: MDA-MB-231, 72 h
Outline: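 MTT read-out on MDA-231 cells. 1×10^3 exponentially growing cells seeded and incubated 24, 48 and 72 h. Medium replaced with 1 mg/mL MTT for 3–4 h at 37 °C.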

O=c1c2ccccc2[se]n1[C@@H]1O[C@H](CO)[C@H](O)[C@H](O)[C@H]1O
IC50: > 100 µM

CC(=O)OC[C@H]1O[C@@H](n2[se]c3ccccc3c2=O)[C@H](OC(C)=O)[C@@H](OC(C)=O)[C@H]1OC(C)=O
IC50: 21 µM

CC(=O)OC[C@H]1O[C@@H](n2[se]c3ccccc3c2=O)[C@H](OC(C)=O)[C@@H](OC(C)=O)[C@@H]1O[C@@H]1O[C@H](COC(C)=O)[C@@H](OC(C)=O)[C@H](OC(C)=O)[C@H]1OC(C)=O
IC50: 20 µM

O=c1c2ccccc2[se]n1[C@@H]1O[C@H](CO)[C@@H](O[C@@H]2O[C@H](CO)[C@H](O)[C@H](O)[C@H]2O)[C@H](O)[C@H]1O
IC50: > 100 µM

CC(=O)OC[C@H]1O[C@@H](OCCn2[se]c3ccccc3c2=O)[C@H](OC(C)=O)[C@@H](OC(C)=O)[C@@H]1OC(C)=O
IC50: 35 µM

O=c1c2ccccc2[se]n1[C@@H]1O[C@H](CO)[C@@H](O[C@@H]2O[C@H](CO)[C@@H](O)[C@H](O)[C@H]2O)[C@H](O)[C@H]1O
IC50: > 100 µM

O=c1c2ccccc2[se]n1CCO[C@@H]1O[C@H](CO)[C@@H](O)[C@H](O)[C@H]1O
IC50: > 100 µM
